Test results: ChEMBL document CHEMBL3352743, “Chemically accessible hsp90 inhibitor that does not induce a heat shock response” (ACS Med Chem Lett, 2014)
Values after ≈ are worked out from the molar mass of the structure shown. Blank lines part the entries; values can stand above or below the molecule they belong to. Active and inactive are the calls of the source. The calls are words filed in the database; no cut-off is given here.

Key:
[1] = Induction of heat shock response in human HCT116 cells assessed as HSP70 protein expression at IC50 level by western blotting method relative to untreated control; format: cell-based; settings: hct-116
[2] = Induction of heat shock response in human HCT116 cells assessed as HSP90 protein expression at IC50 level by western blotting method relative to untreated control; format: cell-based; settings: hct-116
[3] = Induction of heat shock response in human HCT116 cells assessed as HSF1 protein expression at IC50 level by western blotting method relative to untreated control; format: cell-based; settings: hct-116
[4] = Induction of heat shock response in human HCT116 cells assessed as HSP40 protein expression at IC50 level by western blotting method relative to untreated control; format: cell-based; settings: hct-116
[5] = Induction of heat shock response in human HCT116 cells assessed as HSP27 protein expression at IC50 level by western blotting method relative to untreated control; format: cell-based; settings: hct-116
[6] = Induction of heat shock response in human MIAPaCa2 cells assessed as HSF1 protein expression at IC50 level by western blotting method relative to untreated control; format: cell-based; settings: mia paca-2
[7] = Induction of heat shock response in human MIAPaCa2 cells assessed as HSP90 protein expression at IC50 level by western blotting method relative to untreated control; format: cell-based; settings: mia paca-2
Method in brief: (§1)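 MiaPaCa-2 cells, run alongside HCT-116, treated with compound at the line's level and also at 10-fold above it. Western blotting measured HSF1, hsp90, hsp70, hsp40 and hsp27 protein levels, quantified as fold change versus untreated control.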

[8] = Induction of heat shock response in human MIAPaCa2 cells assessed as HSP70 protein expression at IC50 level by western blotting method relative to untreated control; format: cell-based; settings: mia paca-2
[9] = Induction of heat shock response in human MIAPaCa2 cells assessed as HSP40 protein expression at IC50 level by western blotting method relative to untreated control; format: cell-based; settings: mia paca-2
[10] = Induction of heat shock response in human MIAPaCa2 cells assessed as HSP27 protein expression at IC50 level by western blotting method relative to untreated control; format: cell-based; settings: mia paca-2; method in brief: as §1
HCT-116 [11] = test: Induction of apoptosis in human HCT116 cells at 1000 nM after 24 hrs by annexin V and 7-AAD staining based flow cytometry; format: functional
HCT-116 [12] = test: Induction of apoptosis in human HCT116 cells assessed as caspase 3/7 activation at 1000 nM after 24 hrs by luminometry; format: functional
MIA PaCa-2 = test: Induction of apoptosis in human MIAPaCa2 cells assessed as caspase 3/7 activation at 1000 nM after 24 hrs by luminometry; format: functional
[13] = target: Heat shock protein HSP 90-beta (Oryctolagus cuniculus) (UniProt P30947); settings: 100 nM
[14] = Cytotoxicity against human HCT116 cells after 72 hrs by CCK8 assay; format: functional, cell-based; settings: HCT-116, 72 h
[15] = Cytotoxicity against human MIAPaCa2 cells after 72 hrs by CCK8 assay; format: functional, cell-based; settings: MIA PaCa-2, 72 h
[16] = Solubility in 80% EtOH/20% water; format: physicochemical; settings: 80% EtOH/20% water; read-out: solubility
[17] = target: Heat shock protein HSP 90-beta (Homo sapiens) (UniProt P08238); test: Binding affinity to HSP90 in human HCT116 cells by coomassie blue staining and Western blotting based pull down assay; format: cell-based; settings: HCT-116
Method in brief: (§2)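 Biotin-tagged analogue (0.1 mg) incubated in HCT-116 or MiaPaCa-2 cell lysate, then recovered on NeutrAvidin beads. Bound proteins eluted in sample buffer, visualized by Coomassie stain or Western blot, and identified by nano-LC/MS/MS. Image representative of 3 independent assays.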

[18] = target: Heat shock protein HSP 90-beta (Homo sapiens) (UniProt P08238); test: Binding affinity to HSP90 in human MIAPaCa2 cells by coomassie blue staining and Western blotting based pull down assay; format: cell-based; settings: MIA PaCa-2; method in brief: as §2

Chain of Heat shock protein HSP 90-beta (Homo sapiens) (P08238 whole entry): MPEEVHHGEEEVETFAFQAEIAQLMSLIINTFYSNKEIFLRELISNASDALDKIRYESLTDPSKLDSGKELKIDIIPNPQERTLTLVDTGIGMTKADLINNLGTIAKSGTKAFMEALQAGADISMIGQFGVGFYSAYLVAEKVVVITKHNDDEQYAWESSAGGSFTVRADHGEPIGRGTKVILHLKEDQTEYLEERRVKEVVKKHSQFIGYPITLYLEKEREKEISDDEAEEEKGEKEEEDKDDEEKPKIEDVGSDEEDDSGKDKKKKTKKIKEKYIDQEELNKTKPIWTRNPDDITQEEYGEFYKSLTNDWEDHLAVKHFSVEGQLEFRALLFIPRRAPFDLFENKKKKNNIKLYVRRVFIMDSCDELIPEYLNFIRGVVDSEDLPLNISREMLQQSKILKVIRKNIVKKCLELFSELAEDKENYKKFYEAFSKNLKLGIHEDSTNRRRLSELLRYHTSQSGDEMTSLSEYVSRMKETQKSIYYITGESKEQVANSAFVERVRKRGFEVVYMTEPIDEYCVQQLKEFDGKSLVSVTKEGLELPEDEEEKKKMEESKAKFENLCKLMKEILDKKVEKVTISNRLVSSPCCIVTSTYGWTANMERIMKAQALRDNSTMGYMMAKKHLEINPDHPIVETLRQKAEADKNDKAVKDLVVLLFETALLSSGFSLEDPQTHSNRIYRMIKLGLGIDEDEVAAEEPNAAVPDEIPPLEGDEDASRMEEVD
Chain of Heat shock protein HSP 90-beta (Oryctolagus cuniculus) (P30947 whole entry): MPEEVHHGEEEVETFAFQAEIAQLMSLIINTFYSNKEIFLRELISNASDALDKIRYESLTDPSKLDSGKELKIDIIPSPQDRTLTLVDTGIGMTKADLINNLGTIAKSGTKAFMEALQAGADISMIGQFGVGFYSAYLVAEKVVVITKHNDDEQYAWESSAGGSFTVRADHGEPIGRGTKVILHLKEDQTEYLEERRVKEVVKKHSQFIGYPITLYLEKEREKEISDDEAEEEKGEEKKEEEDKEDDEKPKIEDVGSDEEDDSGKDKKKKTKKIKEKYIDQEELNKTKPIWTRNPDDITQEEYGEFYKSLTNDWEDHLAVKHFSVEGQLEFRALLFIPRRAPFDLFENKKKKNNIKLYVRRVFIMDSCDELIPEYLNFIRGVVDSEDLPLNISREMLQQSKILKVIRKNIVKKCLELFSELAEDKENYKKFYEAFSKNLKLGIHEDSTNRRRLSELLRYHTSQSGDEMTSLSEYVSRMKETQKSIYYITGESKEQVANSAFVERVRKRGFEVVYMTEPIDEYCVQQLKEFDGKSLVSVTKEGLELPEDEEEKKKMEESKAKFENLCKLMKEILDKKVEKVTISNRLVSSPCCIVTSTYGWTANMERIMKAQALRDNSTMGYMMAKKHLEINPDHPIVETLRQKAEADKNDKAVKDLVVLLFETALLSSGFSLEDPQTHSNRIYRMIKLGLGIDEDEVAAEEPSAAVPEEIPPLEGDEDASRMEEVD

Structure (SMILES): CC(C)C[C@@H]1NC(=O)[C@H](C(C)C)N(C)C(=O)[C@@H](CC(C)C)NC(=O)[C@@H](Cc2ccncc2)NC(=O)[C@@H](C(c2ccccc2)c2ccccc2)NC1=O
- IC50 [14]: 15.7 µM
- IC50 [15]: 18.5 µM

Structure (SMILES): CC(C)C[C@@H]1NC(=O)[C@H](C(C)C)N(C)C(=O)[C@@H](CC(C)C)NC(=O)[C@@H](Cc2cccnc2)NC(=O)[C@@H](C(c2ccccc2)c2ccccc2)NC1=O
- IC50 [14]: 20.8 µM
- IC50 [15]: 23 µM

Continued, in another order:

- fold change (FC) [1]: 2
- fold change (FC) [2]: 2
- fold change (FC) [3]: 2
- fold change (FC) [4]: 2
- fold change (FC) [5]: 2
- fold change (FC) [6]: 2
- fold change (FC) [7]: 2
- fold change (FC) [8]: 2
- fold change (FC) [9]: 2
- fold change (FC) [10]: 2
- inhibition [13]: 17%
Structure (SMILES): C=CCNC1=C2C[C@@H](C)C[C@H](OC)[C@H](O)[C@@H](C)/C=C(\C)[C@H](OC(N)=O)[C@@H](OC)/C=C\C=C(/C)C(=O)NC(=CC1=O)C2=O [TANESPIMYCIN]
- Activity (HCT-116 [11]): 25%
- fold change (FC) (HCT-116 [12]): 2
- fold change (FC) (MIA PaCa-2): 2

- solubility [16]: 1500 µg/mL (≈ 2030 µM)
Structure (SMILES): COc1ccc(C[C@H]2NC(=O)[C@@H](C(c3ccccc3)c3ccccc3)NC(=O)[C@H](CC(C)C)NC(=O)[C@H](C(C)C)N(C)C(=O)[C@@H](CC(C)C)NC2=O)cc1
- IC50 [14]: 5.1 µM
- IC50 [15]: 4.4 µM

- Activity [17]: Active
- Activity [18]: Active
Structure (SMILES): CC(C)C[C@H]1NC(=O)[C@@H](Cc2cscn2)NC(=O)[C@@H](C(c2ccccc2)c2ccccc2)NC(=O)[C@H](CCCCNC(=O)CCOCCOCCOCCOCCNC(=O)CCCC[C@@H]2SC[C@@H]3NC(=O)N[C@@H]32)NC(=O)[C@H](C(C)C)N(C)C1=O
